pKi: −log10 of the molar value.
Target: T1, Neuropeptide Y receptor type 1 (Homo sapiens, UniProt P25929)
T1 sequence (P25929 whole entry): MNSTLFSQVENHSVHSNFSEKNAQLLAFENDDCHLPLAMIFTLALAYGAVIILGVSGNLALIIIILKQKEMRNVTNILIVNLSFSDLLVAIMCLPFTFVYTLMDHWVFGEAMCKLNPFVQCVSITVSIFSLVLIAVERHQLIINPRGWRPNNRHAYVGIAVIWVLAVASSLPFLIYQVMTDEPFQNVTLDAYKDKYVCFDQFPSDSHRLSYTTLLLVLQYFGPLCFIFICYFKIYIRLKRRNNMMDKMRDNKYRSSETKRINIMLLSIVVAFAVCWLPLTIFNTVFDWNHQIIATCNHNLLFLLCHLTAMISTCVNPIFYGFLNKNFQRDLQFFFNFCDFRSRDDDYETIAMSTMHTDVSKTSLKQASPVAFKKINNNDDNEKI
Assay: In vitro binding affinity towards Neuropeptide Y receptor type 1 was determined as potency to displace [125I]-peptide YY binding to human neuroblastoma SK-N-MC cells
Type: cell-based
In short: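 Intact SK-N-MC cells grown 2 days, washed with HEPES (20 mM)-buffered Hank's solution pH 7.4 plus 1% BSA, then incubated with 0.1 nM [125I]PYY and varying concentrations of unlabeled compound at 37 °C for 60 min. Washed twice with ice-cold buffer, lysed in 1 N NaOH, gamma-counted. Nonspecific binding defined with 10^-6 M NPY.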

Row | pKi | Structure (SMILES)
1 | 8.14 | C/N=C(/Nc1ccc(O)cc1)NC1CCc2ccccc2N(Cc2cccc(NC(=O)NC(C)C)c2)C1=O (stereo not drawn)
2 | 7.25 | CC(C)NC(=O)Nc1cccc(CN2C(=O)C(NC(=O)Nc3ccc4ncccc4c3)CCc3ccccc32)c1 (stereo not drawn)
3 | < 5.00 | O=C(Nc1ccccc1)NC1CCc2ccccc2N(Cc2cccc(NC(=O)N3CCOCC3)c2)C1=O (stereo not drawn)
4 | 7.44 | CC(C)NC(=O)Nc1cccc(CN2C(=O)C(N=C(Nc3ccc(O)cc3)NC(C)C)CCc3ccccc32)c1 (stereo not drawn)
5 | 6.62 | CC(C)NC(=O)Nc1cccc(CN2C(=O)C(NC(=O)Nc3ccccn3)CCc3ccccc32)c1 (stereo not drawn)
6 | 6.21 | CC(C)NC(=O)Nc1cccc(CN2C(=O)C(NC(=O)Nc3ccc(-c4ccccc4)cc3)CCc3ccccc32)c1 (stereo not drawn)
7 | 7.77 | CC(C)NC(=O)Nc1cccc(CN2C(=O)C(NC(=O)Nc3ccc4ocnc4c3)CCc3ccccc32)c1 (stereo not drawn)
8 | 5.85 | CC(C)NC(=O)Nc1cccc(CN2C(=O)C(CNC(=O)Nc3ccccc3)CCc3ccccc32)c1 (stereo not drawn)
9 | 5.39 | CC(C)NC(=O)Nc1cccc(CN2C(=O)C(COC(=O)Nc3ccccc3)CCc3ccccc32)c1 (stereo not drawn)
10 | 7.55 | CC(C)NC(=O)Nc1cccc(CN2C(=O)C(NC(=O)Nc3ccc4c(c3)OCO4)CCc3ccccc32)c1 (stereo not drawn)
11 | < 5.00 | CC(C)NC(=O)Nc1cccc(CN2C(=O)C(NC(=O)Nc3cc[nH]n3)CCc3ccccc32)c1 (stereo not drawn)
12 | 6.35 | CC(C)NC(=O)Nc1cccc(CN2C(=O)C(OC(=O)Nc3ccccc3)CCc3ccccc32)c1 (stereo not drawn)
13 | 8.11 | CC(C)NC(=O)Nc1cccc(CN2C(=O)C(NC(=O)Nc3ccc4ccsc4c3)CCc3ccccc32)c1 (stereo not drawn)
14 | 5.42 | CC(C)NC(=O)Cc1cccc(CN2C(=O)C(NC(=O)Nc3ccccc3)CCc3ccccc32)c1 (stereo not drawn)
15 | 7.06 | CC(C)NC(=O)Nc1cccc(CN2C(=O)C(NC(=O)Nc3ccc([N+](=O)[O-])cc3)CCc3ccccc32)c1 (stereo not drawn)
16 | 7.25 | CC(C)NC(=O)Nc1cccc(CN2C(=O)C(NC(=O)Nc3ccccc3)CCCc3ccccc32)c1 (stereo not drawn)
17 | 7.59 | CC(C)NC(=O)Nc1cccc(CN2C(=O)C(NC(=O)Nc3ccc4[nH]ncc4c3)CCc3ccccc32)c1 (stereo not drawn)
18 | 6.11 | CC(C)NC(=O)Nc1cccc(CN2C(=O)C(NC(=O)Nc3ccc4c(c3)C(=O)N(C)C4=O)CCc3ccccc32)c1 (stereo not drawn)
19 | 8.12 | CC(C)NC(=O)Nc1cccc(CN2C(=O)C(NC(=O)Nc3ccccc3F)CCc3ccccc32)c1 (stereo not drawn)
20 | 6.04 | O=C(Nc1cccc(CN2C(=O)C(NC(=O)Nc3ccccc3)CCc3ccccc32)c1)NC1CC1 (stereo not drawn)
21 | 5.14 | CNC(=O)Nc1cccc(CN2C(=O)C(NC(=O)Nc3ccccc3)CCc3ccccc32)c1 (stereo not drawn)

Row | pKi | Structure (SMILES)
22 | 8.54 | CC(C)NC(=O)Nc1cccc(CN2C(=O)C(/N=C(\N)Nc3ccc(O)cc3)CCc3ccccc32)c1 (stereo not drawn)
23 | 7.89 | CC(C)NC(=O)Nc1cccc(CN2C(=O)C(NC(=O)Nc3ccc4sccc4c3)CCc3ccccc32)c1 (stereo not drawn)
24 | 6.33 | CC(C)NC(=O)Nc1cccc(CN2C(=O)C(NC(=O)Nc3ccccc3)COc3ccccc32)c1 (stereo not drawn)
25 | 7.74 | CC(C)NC(=O)Nc1cccc(CN2C(=O)C(NC(=O)Nc3ccc4c(c3)OCCO4)CCc3ccccc32)c1 (stereo not drawn)
26 | 7.82 | C/N=C(/Nc1ccccc1)NC1CCc2ccccc2N(Cc2cccc(NC(=O)NC(C)C)c2)C1=O (stereo not drawn)
27 | < 5.00 | O=C(Nc1ccccc1)Nc1cccc(CN2C(=O)C(NC(=O)Nc3ccccc3)CCc3ccccc32)c1 (stereo not drawn)
28 | 7.10 | COc1ccc(NC(=O)NC2CCc3ccccc3N(Cc3cccc(NC(=O)NC(C)C)c3)C2=O)cc1 (stereo not drawn)
29 | 5.26 | CC(C)NC(=O)Nc1cccc(CN2C(=O)C(NS(=O)(=O)c3ccccc3)CCc3ccccc32)c1 (stereo not drawn)
30 | < 5.00 | CC(C)NC(=O)Nc1nc(CN2C(=O)C(NC(=O)Nc3ccc(F)cc3F)CCc3ccccc32)cs1 (stereo not drawn)
31 | 7.18 | CC(C)NC(=O)Nc1cccc(CN2C(=O)C(NC(=O)Nc3ccc(N(C)C)cc3)CCc3ccccc32)c1 (stereo not drawn)
32 | 6.16 | CC(C)NC(=O)Nc1cccc(CN2C(=O)C(NC(=O)Nc3nc4ccccc4s3)CCc3ccccc32)c1 (stereo not drawn)
33 | 7.09 | CC(C)NC(=O)Nc1cccc(CN2C(=O)C(NC(=O)Nc3ccc(O)cc3)CCc3ccccc32)c1 (stereo not drawn)
34 | 7.74 | CC(C)NC(=O)Nc1cccc(CN2C(=O)C(NC(=O)Nc3ccc4[nH]ccc4c3)CCc3ccccc32)c1 (stereo not drawn)
35 | < 8.00 | COC(=O)Nc1cccc(CN2C(=O)C(NC(=O)Nc3ccccc3)CCc3ccccc32)c1 (stereo not drawn)
36 | 7.07 | CC(C)NC(=O)Nc1cccc(CN2C(=O)C(NC(=O)Nc3cc(F)cc(F)c3)CCc3ccccc32)c1 (stereo not drawn)
37 | 8.11 | CC(C)NC(=O)Nc1cccc(CN2C(=O)C(NC(=O)Nc3ccc(F)cc3F)CCc3ccccc32)c1 (stereo not drawn)
38 | 6.16 | CC(C)OC(=O)Nc1cccc(CN2C(=O)C(NC(=O)Nc3ccccc3)CCc3ccccc32)c1 (stereo not drawn)
39 | 7.62 | CC(C)NC(=O)Nc1cccc(CN2C(=O)C(NC(=O)Nc3ccc4scnc4c3)CCc3ccccc32)c1 (stereo not drawn)
40 | 7.19 | CC(C)NC(=O)Nc1cccc(CN2C(=O)C(N=C(NCCO)Nc3ccc(O)cc3)CCc3ccccc32)c1 (stereo not drawn)
41 | 7.77 | CC(C)NC(=O)Nc1cccc(CN2C(=O)C(NC(=O)Nc3ccc4c(c3)CCC4)CCc3ccccc32)c1 (stereo not drawn)
42 | 7.08 | CC(C)NC(=O)Nc1cccc(CN2C(=O)C(NC(=O)Nc3ccncc3)CCc3ccccc32)c1 (stereo not drawn)

Row | pKi | Structure (SMILES)
43 | 8.11 | CC(C)NC(=O)Nc1cccc(CN2C(=O)C(NC(=O)Nc3ccc4ccoc4c3)CCc3ccccc32)c1 (stereo not drawn)
44 | 7.60 | CC(C)NC(=O)Nc1cccc(CN2C(=O)C(NC(=O)Nc3ccc4c(c3)C(=O)NC4=O)CCc3ccccc32)c1 (stereo not drawn)
45 | < 5.00 | CC(C)NC(=O)Nc1cccc(CN2C(=O)C(NC(=O)c3ccccc3)CCc3ccccc32)c1 (stereo not drawn)
46 | 7.00 | CC(C)NC(=O)Nc1cccc(CN2C(=O)C(NC(=O)Nc3cccc(F)c3F)CCc3ccccc32)c1 (stereo not drawn)
47 | 5.92 | CC(C)(C)OC(=O)Nc1cccc(CN2C(=O)C(NC(=O)Nc3ccccc3)CCc3ccccc32)c1 (stereo not drawn)
48 | 7.15 | CC(C)NC(=O)Nc1cccc(CN2C(=O)C(NC(=O)Nc3ccc(Cl)cc3)CCc3ccccc32)c1 (stereo not drawn)
49 | 6.85 | CC(C)CNC(=O)Nc1cccc(CN2C(=O)C(NC(=O)Nc3ccccc3)CCc3ccccc32)c1 (stereo not drawn)
50 | < 5.00 | CN(C(=O)OC(C)(C)C)c1cccc(CN2C(=O)C(NC(=O)Nc3ccccc3)CCc3ccccc32)c1 (stereo not drawn)
51 | 6.80 | CC(C)NC(=O)Nc1cccc(CN2C(=O)C(NC(=O)Nc3nccs3)CCc3ccccc32)c1 (stereo not drawn)
52 | 7.12 | CC(C)(C)NC(=O)Nc1cccc(CN2C(=O)C(NC(=O)Nc3ccccc3)CCc3ccccc32)c1 (stereo not drawn)
53 | 7.37 | CC(C)NC(=O)Nc1cccc(CN2C(=O)C(NC(=O)Nc3ccccc3)CCc3ccccc32)c1 (stereo not drawn)
54 | 6.70 | CC(C)NC(=O)Nc1cccc(CN2C(=O)C(NC(=O)Nc3ccc(N)cc3)CCc3ccccc32)c1 (stereo not drawn)
55 | 6.85 | CC(C)NC(=O)Nc1cccc(CN2C(=O)C(NC(=O)Nc3cnc4ccccc4c3)CCc3ccccc32)c1 (stereo not drawn)
56 | 8.29 | CC(C)NC(=O)Nc1cccc(CN2C(=O)C(NC(=O)Nc3ccc4ncsc4c3)CCc3ccccc32)c1 (stereo not drawn)
57 | < 5.00 | Nc1cccc(CN2C(=O)C(NC(=O)Nc3ccccc3)CCc3ccccc32)c1 (stereo not drawn)
58 | 5.15 | CC(C)NC(=O)Nc1cccc(CN2CCCCC(NC(=O)Nc3ccccc3)C2=O)c1 (stereo not drawn)
59 | 7.54 | CC(C)NC(=O)Nc1cccc(CN2C(=O)C(NC(=O)Nc3ccc(F)cc3)CCc3ccccc32)c1 (stereo not drawn)
60 | 6.82 | CC(C)NC(=O)Nc1cccc(CN2C(=O)C(NC(=O)Nc3nncs3)CCc3ccccc32)c1 (stereo not drawn)
61 | < 5.00 | NC(=O)Nc1cccc(CN2C(=O)C(NC(=O)Nc3ccccc3)CCc3ccccc32)c1 (stereo not drawn)

Row | Structure (SMILES) | pKi
62 | CC(C)NC(=O)Nc1cccc(CN2C(=O)C(NC(=O)Oc3ccccc3)CCc3ccccc32)c1 (stereo not drawn) | 5.68
63 | O=C(Nc1ccccc1)NC1CCc2ccccc2N(Cc2cccc(NC(=O)Oc3ccccc3)c2)C1=O (stereo not drawn) | < 5.00

Source: ChEMBL document CHEMBL1132300, “1,3-Disubstituted benzazepines as novel, potent, selective neuropeptide Y Y1 receptor antagonists” (J Med Chem, 1999)
